Source: ChEMBL document CHEMBL3525900, “Pharmacokinetics, distribution, and metabolism of [14C]sunitinib in rats, monkeys, and humans” (Drug Metab Dispos, 2012)

Tests used:
[1] = Drug excretion in urine of male Sprague-Dawley rat at 15 mg/kg, po administered as single dose by liquid scintillation counting; assay type: ADME, organism-based; parameters: dose 15 mg/kg, dosed compound name [14C]Sunitinib, route oral; conditions: in vivo
[2] = Drug excretion in feces of female Sprague-Dawley rat at 5 mg/kg, iv administered as single dose by liquid scintillation counting; assay type: ADME, organism-based; parameters: dose 5 mg/kg, dosed compound name [14C]Sunitinib, route intravenous; conditions: in vivo
[3] = Drug excretion in urine of female Sprague-Dawley rat at 5 mg/kg, iv administered as single dose by liquid scintillation counting; assay type: ADME, organism-based; parameters: dose 5 mg/kg, dosed compound name [14C]Sunitinib, route intravenous; conditions: in vivo
[4] = Drug excretion in feces of female cynomolgus monkey at 6 mg/kg, po administered as single dose by liquid scintillation counting; assay type: ADME, organism-based, Macaca fascicularis; parameters: dose 6 mg/kg, dosed compound name [14C]Sunitinib, route oral; conditions: in vivo
[5] = AUC (0 to infinity) in female Sprague-Dawley rat plasma at 15 mg/kg, po administered as single dose by LC/MS/MS analysis; assay type: ADME, organism-based; parameters: time infinity, dose 15 mg/kg, dosed compound name [14C]Sunitinib, route oral
In short: (§1)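 Single dose of [14C]sunitinib L-malate as free base, 50 µCi/kg. IV dose was 5 mg/kg by tail vein in 5 females. Oral dose was 15 mg/kg by gavage in 3 females and 3 males. Total radioactivity was by scintillation counting. […] Cmax was read from raw data, t½ by log-linear regression, AUC by linear trapezoidal rule.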

[6] = Apparent terminal half life in female Sprague-Dawley rat plasma at 15 mg/kg, po administered as single dose by LC/MS/MS analysis; assay type: ADME, organism-based; parameters: dose 15 mg/kg, dosed compound name [14C]Sunitinib, route oral; conditions: read-out: t1/2 lambda z (converted); in short: as §1
[7] = Cmax in male Sprague-Dawley rat plasma at 15 mg/kg, po administered as single dose by LC/MS/MS analysis; assay type: ADME, organism-based; parameters: dose 15 mg/kg, dosed compound name [14C]Sunitinib, route oral; in short: as §1
[8] = Tmax in male Sprague-Dawley rat plasma at 15 mg/kg, po administered as single dose by LC/MS/MS analysis; assay type: ADME, organism-based; parameters: dose 15 mg/kg, dosed compound name [14C]Sunitinib, route oral
[9] = AUC (0 to infinity) in male Sprague-Dawley rat plasma at 15 mg/kg, po administered as single dose by LC/MS/MS analysis; assay type: ADME, organism-based; parameters: time infinity, dose 15 mg/kg, dosed compound name [14C]Sunitinib, route oral; in short: as §1
[10] = Apparent terminal half life in male Sprague-Dawley rat plasma at 15 mg/kg, po administered as single dose by LC/MS/MS analysis; assay type: ADME, organism-based; parameters: dose 15 mg/kg, dosed compound name [14C]Sunitinib, route oral; conditions: read-out: t1/2 lambda z (converted); in short: as §1
[11] = Cmax in female Sprague-Dawley rat plasma at 5 mg/kg, iv administered as single dose by LC/MS/MS analysis; assay type: ADME, organism-based; parameters: dose 5 mg/kg, dosed compound name [14C]Sunitinib, route intravenous; in short: as §1
[12] = AUC (0 to infinity) in female Sprague-Dawley rat plasma at 5 mg/kg, iv administered as single dose by LC/MS/MS analysis; assay type: ADME, organism-based; parameters: time infinity, dose 5 mg/kg, dosed compound name [14C]Sunitinib, route intravenous; in short: as §1
[13] = Apparent terminal half life in female Sprague-Dawley rat plasma at 5 mg/kg, iv administered as single dose by LC/MS/MS analysis; assay type: ADME, organism-based; parameters: dose 5 mg/kg, dosed compound name [14C]Sunitinib, route intravenous; conditions: read-out: t1/2 lambda z (converted); in short: as §1
[14] = Clearance in female Sprague-Dawley rat plasma at 5 mg/kg, iv administered as single dose by LC/MS/MS analysis; assay type: ADME, organism-based; parameters: dose 5 mg/kg, dosed compound name [14C]Sunitinib, route intravenous
In short: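 Female rats (5) were given a single tail-vein bolus of [14C]sunitinib L-malate at 5 mg/kg free base (50 µCi/kg). […] Parameters were noncompartmental, with AUC by the linear trapezoidal rule.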

[15] = Volume of distribution at steady state in female Sprague-Dawley rat plasma at 5 mg/kg, iv administered as single dose by LC/MS/MS analysis; assay type: ADME, organism-based; parameters: dose 5 mg/kg, dosed compound name [14C]Sunitinib, route intravenous; conditions: read-out: Vdss
[16] = Cmax in human plasma at 50 mg, po administered as single dose by LC/MS/MS analysis; assay type: ADME, organism-based; parameters: dose 50 mg, route oral, dosed compound name [14C]Sunitinib
In short: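 This was an open-label, single-dose, single-centre phase I study in eight male subjects. Each received one oral 50 mg dose of [14C]sunitinib (100 µCi). Plasma sunitinib was measured by a validated LC-MS-MS method. Cmax was read directly from the raw concentration–time data.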

[17] = Tmax in human plasma at 50 mg, po administered as single dose by LC/MS/MS analysis; assay type: ADME, organism-based; parameters: dosed compound name [14C]Sunitinib
[18] = AUC (0 to infinity) in human plasma at 50 mg, po administered as single dose by LC/MS/MS analysis; assay type: ADME, organism-based; parameters: dose 50 mg, route oral, time infinity, dosed compound name [14C]Sunitinib
In short: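 Open-label phase I study in 8 subjects given one 50 mg oral dose of [14C]sunitinib (100 µCi). Plasma total radioactivity was counted by scintillation on triplicate 0.25 mL aliquots. Sunitinib was quantified by LC-MS-MS. Noncompartmental analysis: Cmax read directly, terminal t½ = ln(2)/slope of the log-concentration regression, AUC by linear trapezoidal rule to the last detectable concentration.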

[19] = Terminal half life in human plasma at 50 mg, po administered as single dose by LC/MS/MS analysis; assay type: ADME, organism-based; parameters: dosed compound name [14C]Sunitinib; conditions: read-out: beta t1/2 (converted)
[20] = Apparent oral clearance in human plasma at 50 mg, po administered as single dose by LC/MS/MS analysis; assay type: ADME, organism-based; parameters: dosed compound name [14C]Sunitinib
[21] = Cmax in female cynomolgus monkey plasma at 6 mg/kg, po administered as single dose by LC/MS/MS analysis; assay type: ADME, organism-based, Macaca fascicularis; parameters: dose 6 mg/kg, dosed compound name [14C]Sunitinib, route oral
In short: (§2)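 Cynomolgus monkeys were given a single oral gavage of [14C]sunitinib L-malate at 6 mg/kg (37 µCi/kg). Heparinized femoral-vein blood was taken at pre-dose and 0.5–336 h. […] Cmax was read directly from the raw concentration data.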

[22] = Tmax in female cynomolgus monkey plasma at 6 mg/kg, po administered as single dose by LC/MS/MS analysis; assay type: ADME, organism-based, Macaca fascicularis; parameters: dose 6 mg/kg, dosed compound name [14C]Sunitinib, route oral
[23] = AUC (0 to infinity) in female cynomolgus monkey plasma at 6 mg/kg, po administered as single dose by LC/MS/MS analysis; assay type: ADME, organism-based, Macaca fascicularis; parameters: time infinity, dose 6 mg/kg, dosed compound name [14C]Sunitinib, route oral
In short: (§3)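 Cynomolgus monkeys of both sexes received one oral gavage of [14C]sunitinib L-malate at 6 mg/kg (37 µCi/kg). Femoral-vein blood was taken into heparin from 0.5 to 336 h. Plasma was kept cold and protected from light, then stored at -80 °C. Total radioactivity was by scintillation counting and sunitinib by methanol-extraction LC-MS-MS. Cmax was from raw data, t½ from the log-linear terminal slope, AUC(0-∞) by linear trapezoidal rule.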

[24] = Terminal half life in female cynomolgus monkey plasma at 6 mg/kg, po administered as single dose by LC/MS/MS analysis; assay type: ADME, organism-based, Macaca fascicularis; parameters: dose 6 mg/kg, dosed compound name [14C]Sunitinib, route oral; conditions: read-out: beta t1/2 (converted)
[25] = Cmax in male cynomolgus monkey plasma at 6 mg/kg, po administered as single dose by LC/MS/MS analysis; assay type: ADME, organism-based, Macaca fascicularis; parameters: dose 6 mg/kg, dosed compound name [14C]Sunitinib, route oral; in short: as §2
[26] = Tmax in male cynomolgus monkey plasma at 6 mg/kg, po administered as single dose by LC/MS/MS analysis; assay type: ADME, organism-based, Macaca fascicularis; parameters: dose 6 mg/kg, dosed compound name [14C]Sunitinib, route oral
[27] = AUC (0 to infinity) in male cynomolgus monkey plasma at 6 mg/kg, po administered as single dose by LC/MS/MS analysis; assay type: ADME, organism-based, Macaca fascicularis; parameters: time infinity, dose 6 mg/kg, dosed compound name [14C]Sunitinib, route oral; in short: as §3
[28] = Terminal half life in male cynomolgus monkey plasma at 6 mg/kg, po administered as single dose by LC/MS/MS analysis; assay type: ADME, organism-based, Macaca fascicularis; parameters: dose 6 mg/kg, dosed compound name [14C]Sunitinib, route oral; conditions: read-out: beta t1/2 (converted)
[29] = Retention time of compound by LC/MS/MS analysis; assay type: physicochemical; parameters: dosed compound name [14C]Sunitinib
[30] = Cmax in female Sprague-Dawley rat plasma at 15 mg/kg, po administered as single dose by LC/MS/MS analysis; assay type: ADME, organism-based; parameters: dose 15 mg/kg, dosed compound name [14C]Sunitinib, route oral; in short: as §1
[31] = Tmax in female Sprague-Dawley rat plasma at 15 mg/kg, po administered as single dose by LC/MS/MS analysis; assay type: ADME, organism-based; parameters: dose 15 mg/kg, dosed compound name [14C]Sunitinib, route oral
[32] = Drug excretion in urine of female cynomolgus monkey at 6 mg/kg, po administered as single dose by liquid scintillation counting; assay type: ADME, organism-based, Macaca fascicularis; parameters: dose 6 mg/kg, dosed compound name [14C]Sunitinib, route oral; conditions: in vivo
[33] = Drug excretion in feces of male cynomolgus monkey at 6 mg/kg, po administered as single dose by liquid scintillation counting; assay type: ADME, organism-based, Macaca fascicularis; parameters: dose 6 mg/kg, dosed compound name [14C]Sunitinib, route oral; conditions: in vivo
[34] = Drug excretion in urine of male cynomolgus monkey at 6 mg/kg, po administered as single dose by liquid scintillation counting; assay type: ADME, organism-based, Macaca fascicularis; parameters: dose 6 mg/kg, dosed compound name [14C]Sunitinib, route oral; conditions: in vivo
[35] = Drug excretion in feces of female Sprague-Dawley rat at 15 mg/kg, po administered as single dose by liquid scintillation counting; assay type: ADME, organism-based; parameters: dose 15 mg/kg, dosed compound name [14C]Sunitinib, route oral; conditions: in vivo
[36] = Drug excretion in urine of female Sprague-Dawley rat at 15 mg/kg, po administered as single dose by liquid scintillation counting; assay type: ADME, organism-based; parameters: dose 15 mg/kg, dosed compound name [14C]Sunitinib, route oral; conditions: in vivo
[37] = Drug excretion in feces of male Sprague-Dawley rat at 15 mg/kg, po administered as single dose by liquid scintillation counting; assay type: ADME, organism-based; parameters: dose 15 mg/kg, dosed compound name [14C]Sunitinib, route oral; conditions: in vivo
[38] = Drug excretion in feces of human at 50 mg, po administered as single dose by liquid scintillation counting; conditions: in vivo
[39] = Drug excretion in urine of human at 50 mg, po administered as single dose by liquid scintillation counting; conditions: in vivo

CCN(CC)CCNC(=O)c1c(C)[nH]c(/C=C2\C(=O)Nc3ccc(F)cc32)c1C [SUNITINIB]
Compound recovery [1]: 0.5% | Compound recovery [2]: 22.6% | Compound recovery [3]: 0.3% | Compound recovery [4]: 9.2% | AUC(0-inf) [5]: 24000 ng·h/mL | half-life [6]: 7.2 h | Cmax [7]: 963 ng/mL | Tmax [8]: 3 h | AUC(0-inf) [9]: 11800 ng·h/mL | half-life [10]: 8 h | Cmax [11]: 1820 ng/mL | AUC(0-inf) [12]: 7200 ng·h/mL | half-life [13]: 7.4 h | clearance [14]: 13 mL/min/kg | Vd [15]: 3.36 L/kg | Cmax [16]: 24.4 ng/mL | Tmax [17]: 8 h | AUC(0-inf) [18]: 1060 ng·h/mL | half-life [19]: 50.9 h | CL/F [20]: 832 mL/min | Cmax [21]: 83 ng/mL | Tmax [22]: 4 h | AUC(0-inf) [23]: 1100 ng·h/mL | half-life [24]: 16 h | Cmax [25]: 92 ng/mL | Tmax [26]: 5 h | AUC(0-inf) [27]: 1450 ng·h/mL | half-life [28]: 18 h | Retention_time [29]: 4 min | Cmax [30]: 1250 ng/mL | Tmax [31]: 4 h | Compound recovery [32]: 0.2% | Compound recovery [33]: 8.8% | Compound recovery [34]: 0.2% | Compound recovery [35]: 11.5% | Compound recovery [36]: 0.6% | Compound recovery [37]: 5.8% | Compound recovery [38]: 13.6% | Compound recovery [39]: 6.4%
